Source: ChEMBL document CHEMBL1687913, “Structure-activity relationship, conformational and biological studies of temporin L analogues” (J Med Chem, 2011)
Values after ≈ are worked out from the molar mass of the structure shown. Where a SMILES comes first, the peptide text is derived from it. [ ]: non-standard residue; d: D form. Orn = NCCC[C@H](N)C(=O)O

Assays:
Acinetobacter baumannii = experiment: Antibacterial activity against Acinetobacter baumannii ATCC 19606 after 18 to 20 hrs by microbroth dilution method; format: functional
Procedure, shortened: (§1)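 CLSI microbroth dilution, adapted. Mid-log bacteria, 2 × 10^6 CFU/mL in Mueller-Hinton broth, mixed 1:1 with MH broth holding peptide in serial 2-fold dilutions in 20% ethanol (0.75-48 μM). Incubated 18-20 h at 37 °C; growth read as A600. MIC is the lowest concentration giving 100% growth inhibition.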

Acinetobacter junii = experiment: Antibacterial activity against […] Acinetobacter junii RT-4 after 18 to 20 hrs by microbroth dilution method; format: functional; procedure, shortened: as §1
Enterococcus faecalis = experiment: Antibacterial activity against Enterococcus faecalis ATCC 29212 after 18 to 20 hrs by microbroth dilution method; format: functional; procedure, shortened: as §1
Escherichia coli [1] = experiment: Antibacterial activity against Escherichia coli ATCC 25922 after 18 to 20 hrs by microbroth dilution method; format: functional; procedure, shortened: as §1
Escherichia coli [2] = experiment: Antibacterial activity against Escherichia coli D21 after 18 to 20 hrs by microbroth dilution method; format: functional; procedure, shortened: as §1
Pseudomonas syringae = experiment: Antibacterial activity against Pseudomonas syringae pv tobaci after 18 to 20 hrs by microbroth dilution method; format: functional; procedure, shortened: as §1
Pseudomonas aeruginosa [3] = experiment: Antibacterial activity against Pseudomonas aeruginosa ATCC 15692 after 18 to 20 hrs by microbroth dilution method; format: functional; procedure, shortened: as §1
Pseudomonas aeruginosa [4] = experiment: Antibacterial activity against Pseudomonas aeruginosa ATCC 27853 after 18 to 20 hrs by microbroth dilution method; format: functional; procedure, shortened: as §1
[5] = tested on: Yersinia pseudotuberculosis; experiment: Antibacterial activity against Yersinia pseudotuberculosis YPIII after 18 to 20 hrs by microbroth dilution method; format: functional
Procedure, shortened: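 Broth microdilution adapted from CLSI. Mid-log bacteria at 2 × 10^6 CFU/mL in Mueller-Hinton broth were mixed 1:1 with MH broth containing peptide in serial 2-fold dilutions (peptide in 20% ethanol), 0.75-48 μM. Plates were incubated 18-20 h at 37 °C and growth was read as A600. MIC is the concentration giving 100% growth inhibition.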

Priestia megaterium = experiment: Antibacterial activity against Bacillus megaterium Bm11 after 18 to 20 hrs by microbroth dilution method; format: functional; procedure, shortened: as §1
Staphylococcus aureus [6] = experiment: Antibacterial activity against Staphylococcus aureus ATCC 25923 after 18 to 20 hrs by microbroth dilution method; format: functional; procedure, shortened: as §1
Staphylococcus aureus [7] = experiment: Antibacterial activity against Staphylococcus aureus Cowan I after 18 to 20 hrs by microbroth dilution method; format: functional; procedure, shortened: as §1
Staphylococcus capitis = experiment: Antibacterial activity against Staphylococcus capitis after 18 to 20 hrs by microbroth dilution method; format: functional; procedure, shortened: as §1
[8] = tested on: Staphylococcus epidermidis; experiment: Antibacterial activity against Staphylococcus epidermidis ATCC 12228 after 18 to 20 hrs by microbroth dilution method; format: functional; procedure, shortened: as §1
Streptococcus pyogenes = experiment: Antibacterial activity against Streptococcus pyogenes ATCC 21547 after 18 to 20 hrs by microbroth dilution method; format: functional; procedure, shortened: as §1
Candida albicans = experiment: Antifungal activity against Candida albicans ATCC 10231 after 18 to 20 hrs by microbroth dilution method; format: functional
Procedure, shortened: (§2)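 Yeasts tested by adapted CLSI microbroth dilution in Winge medium. Peptide given in serial 2-fold dilutions (0.75-48 μM, made in 20% ethanol). Incubation 18-20 h at 30 °C, read at A600. MIC taken as the concentration giving complete (100%) growth inhibition.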

[9] = tested on: Schizosaccharomyces pombe; experiment: Antifungal activity against Schizosaccharomyces pombe after 18 to 20 hrs by microbroth dilution method; format: functional; procedure, shortened: as §2
Saccharomyces cerevisiae = experiment: Antifungal activity against Saccharomyces cerevisiae after 18 to 20 hrs by microbroth dilution method; format: functional; procedure, shortened: as §2
[10] = Toxicity in human erythrocytes assessed as hemolysis at 24 uM after 40 mins; format: cell-based, Erythrocyte; conditions: read-out: Activity
Procedure, shortened: (§3)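 Human red blood cells suspended in 0.9% (w/v) NaCl and incubated 40 min at 37 °C with gentle mixing with serial 2-fold peptide dilutions (peptide predissolved in 20% ethanol). Spun 5 min at 900g; supernatant read at 415 nm. Cells lysed in distilled water set the 100% lysis reference.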

[11] = Toxicity in human erythrocytes assessed as hemolysis at 12 uM after 40 mins; format: cell-based, Erythrocyte; conditions: read-out: Activity; procedure, shortened: as §3
[12] = Toxicity in human erythrocytes assessed as hemolysis at 6 uM after 40 mins; format: cell-based, Erythrocyte; conditions: read-out: Activity; procedure, shortened: as §3
[13] = Toxicity in human erythrocytes assessed as hemolysis at 3 uM after 40 mins; format: cell-based, Erythrocyte; conditions: read-out: Activity; procedure, shortened: as §3
[14] = Toxicity in human erythrocytes assessed as hemolysis at 1.5 uM after 40 mins; format: cell-based, Erythrocyte; conditions: read-out: Activity; procedure, shortened: as §3

Work on CC[C@H](C)[C@H](NC(=O)[C@H](CCCNC(=N)N)NC(=O)[C@H]1CCCN1C(=O)[C@H](CC(C)C)NC(=O)[C@H](Cc1ccccc1)NC(=O)[C@H](CCCCN)NC(=O)[C@H](CO)NC(=O)[C@H](Cc1ccccc1)NC(=O)[C@H](Cc1c[nH]c2ccccc12)NC(=O)[C@@H]1CCCN1C(=O)[C@@H](NC(=O)[C@@H](N)Cc1ccccc1)C(C)C)C(=O)N[C@@H](CC(C)C)C(N)=O yielded an MIC (Acinetobacter baumannii) of 48 µM (≈ 79.2 µg/mL), an MIC (Acinetobacter junii) of 24 µM (≈ 39.6 µg/mL) and an MIC (Enterococcus faecalis) of 48 µM (≈ 79.2 µg/mL). It also gave an MIC (Escherichia coli [1]) of 24 µM (≈ 39.6 µg/mL), an MIC (Escherichia coli [2]) of 48 µM (≈ 79.2 µg/mL) and an MIC (Pseudomonas syringae) greater than 48 µM. The MIC (Pseudomonas aeruginosa [3]) was greater than 48 µM, the MIC (Pseudomonas aeruginosa [4]) was greater than 48 µM and the MIC [5] was 24 µM (≈ 39.6 µg/mL). The MIC (Priestia megaterium) was 3 µM (≈ 4.95 µg/mL), the MIC (Staphylococcus aureus [6]) was 48 µM (≈ 79.2 µg/mL) and the MIC (Staphylococcus aureus [7]) was 24 µM (≈ 39.6 µg/mL). For the same compound, the MIC (Staphylococcus capitis) was 24 µM (≈ 39.6 µg/mL), the MIC [8] was 12 µM (≈ 19.8 µg/mL) and the MIC (Streptococcus pyogenes) was 24 µM (≈ 39.6 µg/mL). For the same compound, the MIC (Candida albicans) was 24 µM (≈ 39.6 µg/mL), the MIC [9] was 12 µM (≈ 19.8 µg/mL) and the MIC (Saccharomyces cerevisiae) was 12 µM (≈ 19.8 µg/mL). It also gave a hemolysis at 40 min, 24 µM [10] of 2.5%, a hemolysis at 40 min, 12 µM [11] of 2% and a hemolysis at 40 min, 6 µM [12] of 0.6%. For the same compound, the hemolysis at 40 min, 3 µM [13] was 1.5% and the hemolysis at 40 min, 1.5 µM [14] was 0.4%.

CC(C)C[C@H](NC(=O)[C@H](CC(C)C)NC(=O)[C@H](CCCNC(=N)N)NC(=O)CNC(=O)[C@H](CC(C)C)NC(=O)[C@H](CC(C)C)NC(=O)[C@H](CCCCN)NC(=O)[C@H](CO)NC(=O)[C@H](CC(C)C)NC(=O)[C@H](Cc1c[nH]c2ccccc12)NC(=O)[C@H](CCC(N)=O)NC(=O)[C@H](CC(C)C)NC(=O)[C@@H](N)CC(C)C)C(N)=O (H-LLQWLSKLLGRLL-NH2) gave an MIC (Acinetobacter baumannii) of 12 µM (≈ 18.6 µg/mL), an MIC (Acinetobacter junii) of 24 µM (≈ 37.2 µg/mL) and an MIC (Enterococcus faecalis) of 3 µM (≈ 4.66 µg/mL). The MIC (Escherichia coli [1]) was 6 µM (≈ 9.31 µg/mL), the MIC (Escherichia coli [2]) was 12 µM (≈ 18.6 µg/mL) and the MIC (Pseudomonas syringae) was 6 µM (≈ 9.31 µg/mL). It also gave an MIC (Pseudomonas aeruginosa [3]) of 12 µM (≈ 18.6 µg/mL), an MIC (Pseudomonas aeruginosa [4]) of 24 µM (≈ 37.2 µg/mL) and an MIC [5] of 3 µM (≈ 4.66 µg/mL). The MIC (Priestia megaterium) was 1.5 µM (≈ 2.33 µg/mL), the MIC (Staphylococcus aureus [6]) was 3 µM (≈ 4.66 µg/mL) and the MIC (Staphylococcus aureus [7]) was 1.5 µM (≈ 2.33 µg/mL). For the same compound, the MIC (Staphylococcus capitis) was 1.5 µM (≈ 2.33 µg/mL), the MIC [8] was 1.5 µM (≈ 2.33 µg/mL) and the MIC (Streptococcus pyogenes) was 6 µM (≈ 9.31 µg/mL). For the same compound, the MIC (Candida albicans) was 6 µM (≈ 9.31 µg/mL), the MIC [9] was 3 µM (≈ 4.66 µg/mL) and the MIC (Saccharomyces cerevisiae) was 3 µM (≈ 4.66 µg/mL). For the same compound, the hemolysis at 40 min, 24 µM [10] was 100%, the hemolysis at 40 min, 12 µM [11] was 73% and the hemolysis at 40 min, 6 µM [12] was 25%. The hemolysis at 40 min, 3 µM [13] was 9% and the hemolysis at 40 min, 1.5 µM [14] was 4%.

CC[C@H](C)[C@H](NC(=O)[C@H](CCCN)NC(=O)CNC(=O)[C@H](CC(C)C)NC(=O)[C@H](Cc1ccccc1)NC(=O)[C@H](CCCCN)NC(=O)[C@H](CO)NC(=O)[C@H](Cc1ccccc1)NC(=O)[C@H](Cc1c[nH]c2ccccc12)NC(=O)[C@H](CCC(N)=O)NC(=O)[C@@H](NC(=O)[C@@H](N)Cc1ccccc1)C(C)C)C(=O)N[C@@H](CC(C)C)C(N)=O (H-FVQWFSKFLG[Orn]IL-NH2) showed an MIC (Acinetobacter baumannii) of 12 µM (≈ 19.2 µg/mL), an MIC (Acinetobacter junii) of 12 µM (≈ 19.2 µg/mL) and an MIC (Enterococcus faecalis) of 6 µM (≈ 9.59 µg/mL). It also gave an MIC (Escherichia coli [1]) of 12 µM (≈ 19.2 µg/mL), an MIC (Escherichia coli [2]) of 12 µM (≈ 19.2 µg/mL) and an MIC (Pseudomonas syringae) of 12 µM (≈ 19.2 µg/mL). For the same compound, the MIC (Pseudomonas aeruginosa [3]) was 24 µM (≈ 38.4 µg/mL), the MIC (Pseudomonas aeruginosa [4]) was 24 µM (≈ 38.4 µg/mL) and the MIC [5] was 3 µM (≈ 4.79 µg/mL). It also gave an MIC (Priestia megaterium) of 1.5 µM (≈ 2.4 µg/mL), an MIC (Staphylococcus aureus [6]) of 3 µM (≈ 4.79 µg/mL) and an MIC (Staphylococcus aureus [7]) of 1.5 µM (≈ 2.4 µg/mL). The MIC (Staphylococcus capitis) was 3 µM (≈ 4.79 µg/mL), the MIC [8] was 3 µM (≈ 4.79 µg/mL) and the MIC (Streptococcus pyogenes) was 24 µM (≈ 38.4 µg/mL). It also gave an MIC (Candida albicans) of 6 µM (≈ 9.59 µg/mL), an MIC [9] of 12 µM (≈ 19.2 µg/mL) and an MIC (Saccharomyces cerevisiae) of 12 µM (≈ 19.2 µg/mL). The hemolysis at 40 min, 24 µM [10] was 89%, the hemolysis at 40 min, 12 µM [11] was 62% and the hemolysis at 40 min, 6 µM [12] was 22%. For the same compound, the hemolysis at 40 min, 3 µM [13] was 7% and the hemolysis at 40 min, 1.5 µM [14] was 3%.

Compound CC[C@H](C)[C@H](NC(=O)[C@H](CCCNC(=N)N)NC(=O)CNC(=O)[C@H](CC(C)C)NC(=O)[C@H](Cc1ccccc1)NC(=O)[C@H](CCCCN)NC(=O)[C@H](CO)NC(=O)[C@H](Cc1ccccc1)NC(=O)[C@H](Cc1c[nH]c2ccccc12)NC(=O)[C@H](CCCNC(=N)N)NC(=O)[C@@H](NC(=O)[C@@H](N)Cc1ccccc1)C(C)C)C(=O)N[C@@H](CC(C)C)C(N)=O (H-FVRWFSKFLGRIL-NH2) has an MIC (Acinetobacter baumannii) of 6 µM (≈ 10 µg/mL), an MIC (Acinetobacter junii) of 3 µM (≈ 5 µg/mL) and an MIC (Enterococcus faecalis) of 12 µM (≈ 20 µg/mL). For the same compound, the MIC (Escherichia coli [1]) was 24 µM (≈ 40 µg/mL), the MIC (Escherichia coli [2]) was 12 µM (≈ 20 µg/mL) and the MIC (Pseudomonas syringae) was 6 µM (≈ 10 µg/mL). It also gave an MIC (Pseudomonas aeruginosa [3]) of 12 µM (≈ 20 µg/mL), an MIC (Pseudomonas aeruginosa [4]) of 24 µM (≈ 40 µg/mL) and an MIC [5] of 3 µM (≈ 5 µg/mL). The MIC (Priestia megaterium) was 3 µM (≈ 5 µg/mL), the MIC (Staphylococcus aureus [6]) was 6 µM (≈ 10 µg/mL) and the MIC (Staphylococcus aureus [7]) was 6 µM (≈ 10 µg/mL). The MIC (Staphylococcus capitis) was 3 µM (≈ 5 µg/mL), the MIC [8] was 3 µM (≈ 5 µg/mL) and the MIC (Streptococcus pyogenes) was 3 µM (≈ 5 µg/mL). It also gave an MIC (Candida albicans) of 12 µM (≈ 20 µg/mL), an MIC [9] of 12 µM (≈ 20 µg/mL) and an MIC (Saccharomyces cerevisiae) of 24 µM (≈ 40 µg/mL). The hemolysis at 40 min, 24 µM [10] was 100%, the hemolysis at 40 min, 12 µM [11] was 100% and the hemolysis at 40 min, 6 µM [12] was 52%. For the same compound, the hemolysis at 40 min, 3 µM [13] was 20% and the hemolysis at 40 min, 1.5 µM [14] was 7%.
